Blank lines part the entries; values can stand above or below the molecule they belong to.
Experiments:
Mus musculus [1] = assay: Tissue distribution in BDF1 female mice bearing an implanted lewis lung tumor after intravenous injection in skin at 2 h; type: ADME, organism-based, Skin of body; conditions: in vivo
Summary of the method: (§1)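 Female BDF₁ mice (18–20 g) carrying transplanted Lewis lung tumor received 23–193 kBq of the [2-¹⁴C]-labeled nucleoside in normal saline via tail vein. The compound was stored as a dry film and reconstituted just before use. Animals were killed at set times, and tissue ¹⁴C was measured by combustion and liquid scintillation. Values are mean ± SD % injected dose per gram of wet tissue, n = 6.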

[2] = Total urine activity excreted at 2 hr was estimated from the measurement of loss of tissue activity; type: ADME, tissue-based
Mus musculus [3] = assay: Tissue distribution in BDF1 female mice bearing an implanted lewis lung tumor after intravenous injection in kidney at 0.25 h.; type: ADME, organism-based; conditions: in vivo
Summary of the method: (§2)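 Female BDF1 mice (18–20 g) with implanted Lewis lung tumor received the 2-14C compound by tail vein, 23–193 kBq in normal saline, reconstituted from a dry film just before use. Animals were killed at set times and tissues taken for 14C counting by combustion and liquid scintillation. Values are percent injected dose per gram wet tissue, mean ± standard deviation, six animals.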

Mus musculus [4] = assay: Tissue distribution in BDF1 female mice bearing an implanted lewis lung tumor after intravenous injection in muscle at 0.25 h.; type: ADME, organism-based; conditions: in vivo; summary of the method: as §1
Mus musculus [5] = assay: Radioactive constituent of uracil in urine at 2 hr time interval after intravenous injection into BDF1 female mice bearing lewis lung tumor; type: ADME, organism-based; conditions: in vivo
Summary of the method: (§3)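 Radiolabeled nucleoside given in normal saline by tail vein, 23–193 kBq per mouse, to female BDF1 mice (18–20 g) carrying transplanted Lewis lung tumor. Urine was collected when the animals were killed. Components were identified by reverse-phase HPLC with UV at 256 nm on urine spiked with reference compounds, matched to liquid scintillation counts of the eluate. Each is reported as a percent of total urine radioactivity.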

Mus musculus [6] = assay: Radioactive constituent in urine at 8 hr time interval after intravenous injection into BDF1 female mice bearing lewis lung tumor; type: ADME, organism-based; conditions: in vivo; summary of the method: as §3
Mus musculus [7] = assay: Tissue distribution in BDF1 female mice bearing an implanted lewis lung tumor after intravenous injection in stomach at 0.25 h.; type: ADME, organism-based; conditions: in vivo; summary of the method: as §1
Mus musculus [8] = assay: Radioactive constituent of 5-fluorouracil in urine at 8 hr time interval after intravenous injection into BDF1 female mice bearing lewis lung tumor; type: ADME, organism-based; conditions: in vivo; summary of the method: as §3
[9] = Total urine activity excreted at 4 hr was estimated from the measurement of loss of tissue activity; type: ADME, tissue-based
Mus musculus [10] = assay: Radioactive constituent of 5-fluorouracil in urine at 4 hr time interval after intravenous injection into BDF1 female mice bearing lewis lung tumor; type: ADME, organism-based; conditions: in vivo; summary of the method: as §3
Mus musculus [11] = assay: Radioactive constituent of uracil in urine at 0.5 hr time interval after intravenous injection into BDF1 female mice bearing lewis lung tumor; type: ADME, organism-based; conditions: in vivo; summary of the method: as §3
Mus musculus [12] = assay: Radioactive constituent of other in urine at 0.5 hr time interval after intravenous injection into BDF1 female mice bearing lewis lung tumor; type: ADME, organism-based; conditions: in vivo; summary of the method: as §3
Mus musculus [13] = assay: Radioactive constituent of 5-fluorouracil in urine at 2 hr time interval after intravenous injection into BDF1 female mice bearing lewis lung tumor; conditions: in vivo
Mus musculus [14] = assay: Tissue distribution in BDF1 female mice bearing an implanted lewis lung tumor after intravenous injection in spleen at 0.25 h.; type: ADME, organism-based; conditions: in vivo; summary of the method: as §1
Mus musculus [15] = assay: Tissue distribution in BDF1 female mice bearing an implanted lewis lung tumor after intravenous injection in bone at 0.25 h.; type: ADME, organism-based; conditions: in vivo; summary of the method: as §2
[16] = Total urine activity excreted at 8 hr was estimated from the measurement of loss of tissue activity; type: ADME, tissue-based
Mus musculus [17] = assay: Tissue distribution in BDF1 female mice bearing an implanted lewis lung tumor after intravenous injection in skin at 0.25 h.; type: ADME, organism-based, Skin of body; conditions: in vivo; summary of the method: as §1
Mus musculus [18] = assay: Radioactive constituent in urine at 4 hr time interval after intravenous injection into BDF1 female mice bearing lewis lung tumor; type: ADME, organism-based; conditions: in vivo; summary of the method: as §3
Mus musculus [19] = assay: Radioactive constituent in urine at 2 hr time interval after intravenous injection into BDF1 female mice bearing lewis lung tumor; type: ADME, organism-based; conditions: in vivo; summary of the method: as §3
Mus musculus [20] = assay: Radioactive constituent of other in urine at 2 hr time interval after intravenous injection into BDF1 female mice bearing lewis lung tumor; type: ADME, organism-based; conditions: in vivo; summary of the method: as §3
Mus musculus [21] = assay: Radioactive constituent of uracil in urine at 8 hr time interval after intravenous injection into BDF1 female mice bearing lewis lung tumor; type: ADME, organism-based; conditions: in vivo; summary of the method: as §3
Mus musculus [22] = assay: Tissue distribution in BDF1 female mice bearing an implanted lewis lung tumor after intravenous injection in spleen at 0.25 h; type: ADME, organism-based; conditions: in vivo; summary of the method: as §1
Mus musculus [23] = assay: Tissue distribution in BDF1 female mice bearing an implanted lewis lung tumor after intravenous injection in skin at 0.25 h; type: ADME, organism-based, Skin of body; conditions: in vivo; summary of the method: as §1
Mus musculus [24] = assay: Tissue distribution in BDF1 female mice bearing an implanted lewis lung tumor after intravenous injection in muscle at 0.25 h; type: ADME, organism-based; conditions: in vivo; summary of the method: as §1
Mus musculus [25] = assay: Tissue distribution in BDF1 female mice bearing an implanted lewis lung tumor after intravenous injection in stomach at 0.5 h. Value in parentheses is organ to tumor ratio; type: ADME, organism-based; conditions: in vivo
Summary of the method: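 Female BDF₁ mice (18–20 g) with implanted Lewis lung tumor were given 23–193 kBq of the [2-¹⁴C] nucleoside in normal saline by tail vein. Tissue ¹⁴C was counted by combustion and liquid scintillation, with n = 6 per time point. The organ-to-tumor ratio was derived from the % injected dose per gram of wet tissue in the organ and in the tumor.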

Mus musculus [26] = assay: Tissue distribution in BDF1 female mice bearing an implanted lewis lung tumor after intravenous injection in bone at 0.25 h; type: ADME, organism-based; conditions: in vivo; summary of the method: as §2

Tissue distribution (Mus musculus [1]): 0.06 | Total urine activity [2]: 30% | Tissue distribution (Mus musculus [3]): 47.4 | Tissue distribution (Mus musculus [4]): 2.48 | Total radioactivity (Mus musculus [5]): 3.3% | Total radioactivity (Mus musculus [6]): 52.4% | Tissue distribution (Mus musculus [7]): 2.18 | Total radioactivity (Mus musculus [8]): 4.5% | Total urine activity [9]: 0.8% | Total radioactivity (Mus musculus [10]): 16.3% | Total radioactivity (Mus musculus [11]): 1.4% | Total radioactivity (Mus musculus [12]): 5% | Total radioactivity (Mus musculus [13]): 2.8% | Tissue distribution (Mus musculus [14]): 8.72 | Tissue distribution (Mus musculus [15]): 1.69 | Total urine activity [16]: 0.2% | Tissue distribution (Mus musculus [17]): 3.3 | Total radioactivity (Mus musculus [18]): 63.4% | Total radioactivity (Mus musculus [19]): 88.5% | Total radioactivity (Mus musculus [20]): 5.4% | Total radioactivity (Mus musculus [21]): 4.5%
Structure (SMILES): O=c1[nH]c(=O)n([C@H]2O[C@@H](CO)[C@H](O)[C@H]2F)cc1F

Tissue distribution (Mus musculus [22]): 2.12 | Tissue distribution (Mus musculus [23]): 2.24 | Tissue distribution (Mus musculus [24]): 1.48 | Tissue distribution (Mus musculus [25]): 0.75 | Tissue distribution (Mus musculus [26]): 0.77
Structure (SMILES): O=c1[nH]c(=O)n([C@H]2O[C@@H](CO)[C@H](O)[C@H]2F)cc1Cl
